High-throughput results: PubChem BioAssay, several laboratories
Rows were chosen to be rich in hits. Some 2.5% of all compounds tested hit in one or more screens of this group.
SR-BI DiI-HDL act: SR-BI HDL lipid transfer activation | CHO ldlA[mSR-BI] cells, DiI-HDL uptake fluorescence, 3 h; 100 = double the neutral-control signal | activation, % at 12.5 µM | hit rate 0.096% among 320,000 | AID 504775;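 active means mean replicate activation of at least 60% and every replicate at or above 60%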;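 further: 0% = median plate neutral-control signal and 100% = twice that signal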
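Material: SR-BI-overexpressing, LDLR-lacking CHO cells; schedule: compound exposure 3 h, 37 °C; reagent: DiI-labelled HDL at 10 µg/mL final; technique: bottom-read fluorescence, 550/595 nm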
TAG inh: reduces triacylglycerol accumulation in H9c2 cells | Nile Red lipid (TAG) fluorescence; cells loaded with 200 µM oleic acid | hit rate 0.66% among 230,000 | AID 651582 | inhibition, % at 12.5 µM;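 active means pattern-corrected inhibition of lipid staining of at least 50% with the nuclear-stain viability signal not falling by more than 50%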;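 further: 0% = DMSO wells and 100% = triacsin C control wells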
SR-BI HDL uptake: mouse SR-BI HDL lipid transfer inhibition | Q61009 | ldlA[mSR-BI] CHO cells, DiI-HDL uptake fluorescence, 3 h | inhibition, % at 12.5 µM | hit rate 0.96% among 320,000 | AID 488896;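 active means mean replicate inhibition of at least 70% and a set share of replicates each scoring 70 or more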;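 further: 0% = median of neutral control wells and 100% = median of positive control wells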
Target sequence (Q61009 whole entry, looked up): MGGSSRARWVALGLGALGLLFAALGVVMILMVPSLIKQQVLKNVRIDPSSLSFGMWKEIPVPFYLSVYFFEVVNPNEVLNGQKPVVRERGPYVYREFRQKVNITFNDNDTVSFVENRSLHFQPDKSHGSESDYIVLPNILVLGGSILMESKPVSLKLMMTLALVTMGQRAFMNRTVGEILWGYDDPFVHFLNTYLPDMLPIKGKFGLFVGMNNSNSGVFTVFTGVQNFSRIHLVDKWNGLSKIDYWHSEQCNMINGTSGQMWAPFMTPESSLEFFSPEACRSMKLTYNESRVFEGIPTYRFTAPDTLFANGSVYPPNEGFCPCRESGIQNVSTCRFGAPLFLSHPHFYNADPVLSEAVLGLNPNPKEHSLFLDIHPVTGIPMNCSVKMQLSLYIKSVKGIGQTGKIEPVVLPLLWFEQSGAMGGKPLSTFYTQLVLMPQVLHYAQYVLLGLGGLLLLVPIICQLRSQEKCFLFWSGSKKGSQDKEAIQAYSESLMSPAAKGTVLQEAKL
Vif imaging: inhibitors of HIV Vif; AID 602346; inhibition, % at 7.49 µM; HEK293T cells, Vif self-association by quenched fluorescence, imaging, 24 h; hit rate 0.35% among 340,000; in the data active means inhibition above about 50%, passing the limit was not always enough
SMARCA2 act: activators of SMARCA2 function | MG213 cells, MMTV-luciferase reporter, dexamethasone, overnight | activation, % at 9.1 µM | hit rate 1% among 370,000 | AID 652017; in the data active means activation above about 7.8%;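 further: 0% = vehicle wells and 100% = reference activator wells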
An asterisk follows results filed as active.

Results for COc1ccc2c(c1)[C@@]1(OCCC=C[C@H]1C)C(=O)N2Cc1ccc(Br)cc1 ?
SMARCA2 act: 1.5

What do the screens show for `CC(C)(C)S(=O)(=O)N1C[C@H]2C(=C(CCO)C[C@H]3C(=O)N(c4ccccc4)C(=O)[C@H]32)[C@@H]1CCO`?
SMARCA2 act: -3.8

How did CCOC(=O)c1sc(-c2ccccc2)cc1NC(=O)Nc1ccc([N+](=O)[O-])cc1 do in these assays?
SR-BI DiI-HDL act: -78.0; SR-BI HDL uptake: 78.0*; Vif imaging: -4.5; SMARCA2 act: -5.3

Results for COc1ccc(C(=O)c2no[n+]([O-])c2C(=O)c2ccc(OC)cc2)cc1 ?
SR-BI DiI-HDL act: 19.4; TAG inh: 54.2*; SR-BI HDL uptake: -19.4; SMARCA2 act: 0.1

Results for O=C(NNC(=O)c1ccccc1O)c1ccc(-c2ccc([N+](=O)[O-])cc2)o1 ?
SR-BI DiI-HDL act: -120.6; TAG inh: -0.6; SR-BI HDL uptake: 120.6*; Vif imaging: -2.5; SMARCA2 act: -0.1

What do the screens show for `COc1ccc(Cl)cc1/C=C/c1ccc2cccc(O)c2n1`?
SR-BI DiI-HDL act: -83.3; SR-BI HDL uptake: 83.3*; Vif imaging: -4.3; SMARCA2 act: 6.4

What do the screens show for `O=[N+]([O-])c1ccc(S(=O)(=O)Nc2nc3ccccc3nc2Nc2ccccc2)cc1`?
SR-BI DiI-HDL act: -78.2; SR-BI HDL uptake: 78.2*; Vif imaging: 0.4; SMARCA2 act: -2.0

Results for Cc1ccc(-n2c(=O)c3ccccc3n(CC(=O)NCc3ccco3)c2=O)cc1 ?
TAG inh: -6.8; Vif imaging: -3.9; SMARCA2 act: -0.7

What do the screens show for `O=S1(=O)c2c(cccc2N2CC[C@@H](O)C2)OCCCN1C1CC1`?
SMARCA2 act: -1.9

Results for COC(=O)c1cc2c(c3c4cc(F)ccc4n(S(=O)(=O)c4ccc(OC)cc4)c13)C(=O)N(C)C2 ?
SMARCA2 act: 3.5

What do the screens show for `COC(=O)[C@]12C[C@H](CC(=O)NCCCCc3ccccc3)C(=O)N(Cc3ccccc3)C1=C[C@H](C(C)(C)C)O[C@@H]2C`?
SMARCA2 act: -2.9

Results for Cc1ccccc1C(=O)N/N=C/c1ccccn1 ?
SR-BI DiI-HDL act: 24.7; SR-BI HDL uptake: -24.7; Vif imaging: 0.9; SMARCA2 act: 10.4*

What do the screens show for `N#CCCN(C(=O)COC(=O)Cc1c[nH]c2ccccc12)c1ccccc1`?
SR-BI DiI-HDL act: 16.6; TAG inh: -10.6; SR-BI HDL uptake: -16.6; SMARCA2 act: 3.5

How did O=C(NC[C@H]1CCCO1)c1cccc2c1C(=O)c1ccc(-c3ccc(F)cc3OCc3ccccc3)cc1S2(=O)=O do in these assays?
SR-BI DiI-HDL act: -60.7; TAG inh: 21.2; SR-BI HDL uptake: 60.7; Vif imaging: -3.8; SMARCA2 act: -1.6

Results for COc1cc(NC(=O)NCc2ccco2)ccc1-c1ccc(NC(=O)NCc2ccco2)cc1OC ?
SR-BI DiI-HDL act: -74.0; TAG inh: 25.0; SR-BI HDL uptake: 74.0*; Vif imaging: 90.3*; SMARCA2 act: -2.2

How did Cc1[nH]nc2c1C(c1cccc(C(F)(F)F)c1)NC2=O (stereo unspecified) do in these assays?
SMARCA2 act: -1.1

What do the screens show for `N#C/C(=N\Nc1ccccc1F)c1nc(-c2ccccc2)cs1`?
SR-BI DiI-HDL act: -71.3; TAG inh: 10.6; SR-BI HDL uptake: 71.3*; Vif imaging: 0.2; SMARCA2 act: -1.5

What do the screens show for `O=C(Nc1cccc(C(F)(F)F)c1)OC1CC2CC1[C@H]1CCCCN1[C@H]2Cc1ccccc1` (stereo partly specified)?
SMARCA2 act: -4.4

How did COc1ccc2sc(-c3ccc(S(C)(=O)=O)cc3)c(-c3ccc4c(c3)OCCO4)c2c1 do in these assays?
SR-BI DiI-HDL act: -59.8; TAG inh: 24.3; SR-BI HDL uptake: 59.8; Vif imaging: -1.0; SMARCA2 act: -0.5

Results for Nc1ccc(C(=O)n2c3ccccc3c3ccccc32)cc1 ?
SR-BI DiI-HDL act: -90.8; SR-BI HDL uptake: 90.8*; SMARCA2 act: -4.7

What do the screens show for `COc1ccc2c(c1)-c1nc(NC(=O)c3ccco3)sc1CC2`?
SR-BI DiI-HDL act: -77.6; SR-BI HDL uptake: 77.6*; Vif imaging: 0.3; SMARCA2 act: 2.5

Results for CCCCOCC1CN(CCCC)S(=O)(=O)c2c(Oc3ccc(SC)c(C)c3)cccc2O1 (stereo unspecified) ?
SMARCA2 act: 3.9

What do the screens show for `O=C(Cc1ccc(NC(=O)C2CCCN(C(=O)c3ccccc3)C2)cc1)Nc1cccc(C(=O)N2CCCCC2)c1` (stereo unspecified)?
SMARCA2 act: -3.5

Results for CN(C)CCCN(C(=O)c1cc(-c2cccs2)nc2ccccc12)c1nc2c(F)cccc2s1 ?
SR-BI DiI-HDL act: 6.5; TAG inh: 10.1; SR-BI HDL uptake: -6.5; Vif imaging: -7.5; SMARCA2 act: -1.8

What do the screens show for `COc1ccc(NS(=O)(=O)c2cccc(C(=O)N3CCN(Cc4cc(OC)ccc4OC)CC3)c2)cc1`?
SR-BI DiI-HDL act: -74.4; TAG inh: -11.0; SR-BI HDL uptake: 74.5*; Vif imaging: -4.1; SMARCA2 act: -3.8

What do the screens show for `Cn1nc(C(F)(F)F)c2cc(C(=O)Nc3ccc(C(F)(F)F)cc3)sc21`?
SR-BI DiI-HDL act: -84.1; TAG inh: 1.6; SR-BI HDL uptake: 84.1*; Vif imaging: 8.7; SMARCA2 act: -1.1

Results for COc1cccc(N2CCN(CC(=O)NCc3ccco3)CC2)c1 ?
SMARCA2 act: -4.5

Results for CCCOc1ccc(-c2c(C(=O)N/N=C/c3cccs3)nnn2-c2nonc2N)cc1 ?
SR-BI DiI-HDL act: -73.3; SR-BI HDL uptake: 73.3*; Vif imaging: -7.8

What do the screens show for `CCc1cccc2cc3c(N)c(C(=O)Nc4ccc(S(=O)(=O)N5CCCC5)cc4)sc3nc12`?
SR-BI DiI-HDL act: -41.7; SR-BI HDL uptake: 41.7; Vif imaging: 68.4*; SMARCA2 act: -0.3

Results for O=C(Nc1ccccc1Oc1ccccc1)c1ccccc1F ?
SR-BI DiI-HDL act: 41.4; SR-BI HDL uptake: -41.4; Vif imaging: 1.3; SMARCA2 act: 9.5*

Results for CCOC(=O)[C@]12CCCCC/C=C\1N(CCc1ccc(Cl)cc1)C(=O)[C@H]2CC(=O)NCCCCc1ccccc1 ?
SMARCA2 act: -0.9

Results for Cc1cc2c(nc1C)CCCN2S(=O)(=O)c1ccc(C#N)cc1 ?
SMARCA2 act: -2.1

Results for Cc1cc2c(nc1C)CCCN2Cc1ccccn1 ?
SMARCA2 act: -8.5

How did Cc1nn(-c2ccccc2)c(Cl)c1/C=N/Nc1nc2ccccc2[nH]1 do in these assays?
SR-BI DiI-HDL act: -66.0; TAG inh: 17.0; SR-BI HDL uptake: 66.0; Vif imaging: 1.5; SMARCA2 act: 7.9*

How did NC(=S)N/N=C/c1ccc(-c2cc(Cl)c(Cl)cc2Cl)o1 do in these assays?
SR-BI DiI-HDL act: -81.6; TAG inh: 12.4; SR-BI HDL uptake: 81.6*; Vif imaging: -2.6; SMARCA2 act: -0.6

What do the screens show for `COc1ccc2c(=O)cc(C(F)(F)C(F)(F)F)oc2c1`?
SR-BI DiI-HDL act: 13.5; SR-BI HDL uptake: -13.5; Vif imaging: -0.5; SMARCA2 act: -0.1

Results for CCOC(=O)N1CCN(S(=O)(=O)c2ccc(C(=O)NNc3nc4c(C)cc(C)cc4s3)cc2)CC1 ?
TAG inh: 1.3; Vif imaging: 4.4; SMARCA2 act: -0.8
